Test results reported in ChEMBL document CHEMBL2150856, “Fluorinated N,N-dialkylaminostilbenes for Wnt pathway inhibition and colon cancer repression” (J Med Chem, 2011).
Active and inactive are the calls of the source. The calls are words filed in the database; no cut-off is given here.

Tests used:
LS174T [1] = test: Inhibition of Wnt/beta-catenin in human LS174T cells assessed as reduction in Axin-2 protein level at 10 uM by Western blotting; assay type: cell-based
LS174T [2] = test: Inhibition of Wnt/beta-catenin in human LS174T cells assessed as reduction in c-Myc protein level at 10 uM by Western blotting; assay type: cell-based
LS174T [3] = test: Inhibition of Wnt/beta-catenin in human LS174T cells assessed as effect on […] at 10 uM by Western blotting; assay type: cell-based
[4] = Drug uptake in human LS 174T cells assessed as accumulation in cytoplasm after 2 hrs by confocal microscopy; assay type: ADME, cell-based; details: ls174t
Procedure, shortened: (§1)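 LS174 cells on cover glass exposed to 10 μM fluorescent compound for 2h, 6h, 12h or 24h, then fixed in 4% paraformaldehyde 20 min at room temperature, PBS-washed, mounted and imaged by confocal microscopy under 405nm excitation.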

[5] = Drug uptake in human LS 174T cells assessed as accumulation in nucleus after 2 hrs by confocal microscopy; assay type: ADME, cell-based; details: ls174t; procedure, shortened: as §1
[6] = Drug uptake in human LS 174T cells assessed as accumulation in nucleus after 12 hrs by confocal microscopy; assay type: ADME, cell-based; details: ls174t; procedure, shortened: as §1
LS174T [7] = test: Inhibition of Wnt/beta-catenin in human LS174T cells assessed as reduction in c-Myc protein level at 30 uM by Western blotting; assay type: cell-based
LS174T [8] = test: Inhibition of Wnt/beta-catenin in human LS174T cells assessed as reduction in Axin-2 protein level at 30 uM by Western blotting; assay type: cell-based
HCT-116 [9] = test: Cytotoxicity against human HCT116 cells at 10 uM for 4 days by vi-cell cell viability analysis; assay type: functional, cell-based
Procedure, shortened: (§2)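 CRC cells treated with DMSO or inhibitor for 2d and 4d; cell number and viability counted on a Vi-Cell analyzer. HCT116 and SW480 kept in DMEM with 10% FBS; LS174T in RPMI with 5% FBS; all with 1% penicillin/streptomycin.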

LS174T [10] = test: Cytotoxicity against human LS 174T cells at 10 uM for 2 days by vi-cell cell viability analysis; assay type: functional, cell-based; procedure, shortened: as §2
LS174T [11] = test: Cytotoxicity against human LS 174T cells at 10 uM for 4 days by vi-cell cell viability analysis; assay type: functional, cell-based; procedure, shortened: as §2
HCT-116 [12] = test: Cytotoxicity against human HCT116 cells at 10 uM for 2 days by vi-cell cell viability analysis; assay type: functional, cell-based; procedure, shortened: as §2
SW480 [13] = test: Cytotoxicity against human SW480 cells at 10 uM for 4 days by vi-cell cell viability analysis; assay type: functional, cell-based; procedure, shortened: as §2
SW480 [14] = test: Cytotoxicity against human SW480 cells at 10 uM for 2 days by vi-cell cell viability analysis; assay type: functional, cell-based; procedure, shortened: as §2
LS174T [15] = test: Inhibition of Wnt/beta-catenin in human LS 174T cells assessed as reduction in TCF4 protein level at 100 uM by Western blotting; assay type: cell-based
LS174T [16] = test: Inhibition of Wnt/beta-catenin in human LS174T cells assessed as reduction in CD44 mRNA level at 100 uM after 36 hrs by RT-PCR analysis; assay type: cell-based
LS174T [17] = test: Inhibition of Wnt/beta-catenin in human LS 174T cells assessed as reduction in pygopus2 protein level at 100 uM by Western blotting; assay type: cell-based
LS174T [18] = test: Inhibition of Wnt/beta-catenin in human LS174T cells assessed as reduction in Ki67 mRNA level at 100 uM after 36 hrs by RT-PCR analysis; assay type: cell-based
LS174T [19] = test: Inhibition of Wnt/beta-catenin in human LS174T cells assessed as reduction in Lgr5 mRNA level at 100 uM after 36 hrs by RT-PCR analysis; assay type: cell-based
LS174T [20] = test: Inhibition of Wnt/beta-catenin in human LS174T cells assessed as reduction in cyclin B1 protein level at 100 uM by Western blotting; assay type: cell-based
HEK-293T [21] = test: Inhibition of LiCl-induced […] in human HEK293T cells transfected with TOP Flash assessed as decrease in luciferase expression at 100 uM after 12 hrs by dual luciferase reporter assay; assay type: cell-based
Procedure, shortened: (§3)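 HEK293T transiently transfected (calcium phosphate) with Super8xTOPFlash plus Renilla luciferase reporters; medium changed after 12h, then 6h later cells pretreated 12h with DMSO or inhibitor before stimulation with 25mM LiCl or Wnt3A-conditioned medium. After 12h, dual-luciferase read-out; triplicate wells, each experiment run at least twice.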

LS174T [22] = test: Inhibition of Wnt/beta-catenin in human LS174T cells assessed as reduction in survivin mRNA level at 100 uM after 36 hrs by RT-PCR analysis; assay type: cell-based
LS174T [23] = test: Inhibition of Wnt/beta-catenin in human LS174T cells assessed as increase in p21WAF1/CIP1 protein level at 100 uM by Western blotting; assay type: cell-based
LS174T [24] = test: Inhibition of Wnt/beta-catenin in human LS174T cells assessed as reduction in Cyclin D1 protein level at 100 uM by Western blotting; assay type: cell-based
LS174T [25] = test: Inhibition of Wnt/beta-catenin in human LS174T cells assessed as reduction in c-Myc mRNA level at 100 uM after 36 hrs by RT-PCR analysis; assay type: cell-based
HEK-293T [26] = test: Inhibition of […] in human HEK293T cells transfected with TOP Flash assessed as decrease in luciferase expression at 100 uM after 12 hrs by dual luciferase reporter assay; assay type: cell-based; procedure, shortened: as §3
LS174T [27] = test: Inhibition of Wnt/beta-catenin in human LS174T cells assessed as effect on […] at 100 uM by Western blotting; assay type: cell-based
LS174T [28] = test: Inhibition of Wnt/beta-catenin in human LS174T cells assessed as reduction in c-Myc protein level at 100 uM by Western blotting; assay type: cell-based
LS174T [29] = test: Cytotoxicity against human LS 174T cells at 0.1 uM for 2 days by vi-cell cell viability analysis; assay type: functional, cell-based; procedure, shortened: as §2
LS174T [30] = test: Antitumor activity against human LS 174T cells xenografted in C57BL/6J athymic nude mouse assessed as reduction in tumor growth at 20 mg/kg/day, ip; assay type: functional, organism-based
Procedure, shortened: (§4)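 LS174 cells (2 × 10^6) injected subcutaneously into both flanks of 6–8 week C57BL/6J athymic nude mice; mice randomized to two groups. Daily ip dosing at 20mg/kg/day in corn oil (50 μl/mouse); controls got corn oil alone. Body weight and tumor size (digital caliper) recorded twice weekly for one month; volume V=1/2LW^2 (mm3).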

LS174T [31] = test: Inhibition of Wnt/beta-catenin in human LS174T cells assessed as reduction in c-Myc protein level at 2.5 uM by Western blotting; assay type: cell-based
LS174T [32] = test: Inhibition of Wnt/beta-catenin in human LS 174T cells assessed as reduction in pygopus2 mRNA level at 10 uM by RT-PCR analysis; assay type: cell-based
Mus musculus = test: Toxicity in human LS 174T cells xenografted C57BL/6J athymic nude mouse assessed as change in body weight at 20 mg/kg/day, ip within 1 month; assay type: organism-based, LS174T; parameters: route intraperitoneal; details: in vivo; procedure, shortened: as §4
LS174T [33] = test: Inhibition of Wnt/beta-catenin in human LS 174T cells assessed as reduction in pygopus2 protein level at 10 uM by Western blotting; assay type: cell-based
LS174T [34] = test: Inhibition of Wnt/beta-catenin in human LS 174T cells assessed as decrease in […] in nucleus using DAPI staining at 10 uM for 24 hrs by immunofluorescent microscopy; assay type: cell-based
Procedure, shortened: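 LS174 cells treated 24h with 10 μM compound or DMSO, fixed (4% paraformaldehyde, 20 min, RT), permeabilized with 0.3% Triton X-100, blocked in 5% goat serum 30 min. Stained overnight with anti-β-catenin (1:300), then Alexa-488 anti-rabbit IgG (1:500) 40 min; nuclei counterstained with DAPI; confocal imaging.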

LS174T [35] = test: Inhibition of Wnt/beta-catenin in human LS 174T cells assessed as reduction in TCF4 protein level at 10 uM by Western blotting; assay type: cell-based
LS174T [36] = test: Inhibition of Wnt/beta-catenin in human LS174T cells assessed as reduction in c-Myc protein level at 0.5 uM by Western blotting; assay type: cell-based
LS174T [37] = test: Cytotoxicity against human LS 174T cells at 0.1 uM for 4 days by vi-cell cell viability analysis; assay type: functional, cell-based; procedure, shortened: as §2
LS174T [38] = test: Inhibition of Wnt/beta-catenin in human LS174T cells assessed as reduction in Axin-2 protein level at 2.5 uM by Western blotting; assay type: cell-based
LS174T [39] = test: Inhibition of Wnt/beta-catenin in human LS174T cells assessed as reduction in Axin-2 protein level at 0.5 uM by Western blotting; assay type: cell-based
LS174T [40] = test: Inhibition of Wnt/beta-catenin in human LS 174T cells assessed as reduction in TCF4 mRNA level at 10 uM by RT-PCR analysis; assay type: cell-based

CN(C)c1ccc(/C=C/c2cccc(F)c2F)cc1
inhibition (LS174T [1]): Active
inhibition (LS174T [2]): Active
inhibition (LS174T [3]): inactive

CCN(CC)c1ccc(/C=C/c2c(F)cccc2F)cc1
Drug uptake [4]: Active
inhibition (LS174T [1]): Active
Drug uptake [5]: Active
Drug uptake [6]: Not Active
inhibition (LS174T [2]): Active
inhibition (LS174T [3]): inactive

CN(C)c1ccccc1/C=C/c1c(F)cccc1F
inhibition (LS174T [1]): inactive
inhibition (LS174T [2]): inactive
inhibition (LS174T [3]): inactive

CN(C)c1ccc(CCc2c(F)cccc2F)cc1
inhibition (LS174T [1]): inactive
inhibition (LS174T [2]): inactive

CN(C)c1ccc(/C=C/c2ccccc2)cc1
inhibition (LS174T [7]): Active
inhibition (LS174T [1]): inactive
inhibition (LS174T [8]): Active
inhibition (LS174T [2]): inactive
inhibition (LS174T [3]): inactive

COc1cc(/C=C/c2ccc(O)cc2)cc(OC)c1
Activity (HCT-116 [9]): Active
Activity (LS174T [10]): Active
Activity (LS174T [11]): Active
Activity (HCT-116 [12]): Active
Activity (SW480 [13]): Active
Activity (SW480 [14]): Active

CN(C)c1ccc(/C=C/c2c(F)ccc(F)c2F)cc1
inhibition (LS174T [1]): Active
inhibition (LS174T [2]): Active
inhibition (LS174T [3]): inactive

CCN(CC)c1ccc(/C=C/c2ccccc2F)cc1
inhibition (LS174T [1]): Active
inhibition (LS174T [2]): Active
inhibition (LS174T [3]): inactive

CN(C)c1cccc(/C=C/c2c(F)cccc2F)c1
inhibition (LS174T [1]): inactive
inhibition (LS174T [2]): inactive
inhibition (LS174T [3]): inactive

CN(C)c1ccc(/C=C/c2c(F)cc(F)cc2F)cc1
inhibition (LS174T [1]): Active
inhibition (LS174T [2]): Active
inhibition (LS174T [3]): inactive

Oc1ccc(/C=C/c2cc(O)cc(O)c2)cc1
inhibition (LS174T [15]): Active
inhibition (LS174T [16]): Active
inhibition (LS174T [17]): Active
Activity (HCT-116 [9]): Active
inhibition (LS174T [18]): Active
Activity (LS174T [10]): Active
inhibition (LS174T [19]): Active
inhibition (LS174T [20]): Active
inhibition (HEK-293T [21]): Active
inhibition (LS174T [22]): Active
inhibition (LS174T [23]): Active
inhibition (LS174T [24]): Active
Activity (LS174T [11]): Active
inhibition (LS174T [25]): Active
Activity (HCT-116 [12]): Active
Activity (SW480 [13]): Active
inhibition (HEK-293T [26]): Active
inhibition (LS174T [27]): inactive
inhibition (LS174T [28]): Active
Activity (SW480 [14]): Active

CN(C)c1ccc(/C=C/c2cccc(F)c2)cc1
inhibition (LS174T [1]): Active
inhibition (LS174T [2]): Active
inhibition (LS174T [3]): inactive

CN(C)c1ccc(/C=C/c2ccc(F)cc2)cc1
inhibition (LS174T [3]): inactive

CN(C)c1ccc(/C=C/c2ccccc2F)cc1
Activity (HCT-116 [9]): Active
Activity (LS174T [10]): Active
inhibition (LS174T [1]): Active
inhibition (LS174T [2]): Active
Activity (LS174T [11]): Active
Activity (HCT-116 [12]): Active
Activity (SW480 [13]): Active
inhibition (LS174T [3]): inactive
Activity (SW480 [14]): Active

Oc1ccc(/C=C\c2cc(O)cc(O)c2)cc1
inhibition (LS174T [24]): inactive
inhibition (LS174T [28]): inactive

Fc1ccccc1/C=C/c1ccc(N(c2ccccc2)c2ccccc2)cc1
inhibition (LS174T [1]): inactive
inhibition (LS174T [2]): inactive
inhibition (LS174T [3]): inactive

CN(C)c1ccc(/C=C/c2c(F)cccc2F)cc1
Activity (LS174T [29]): Active
growth inhibition (GI) (LS174T [30]): Active
inhibition (LS174T [31]): Active
inhibition (LS174T [32]): inactive
Activity (Mus musculus): Non-toxic
inhibition (LS174T [33]): Active
inhibition (LS174T [34]): Active
inhibition (LS174T [35]): Active
inhibition (LS174T [36]): Active
inhibition (LS174T [1]): Active
inhibition (LS174T [2]): Active
Activity (LS174T [37]): Active
inhibition (LS174T [38]): Active
inhibition (LS174T [39]): Active
inhibition (LS174T [3]): inactive
inhibition (LS174T [40]): Active

CN(C)c1ccc(/C=C/c2cc(F)ccc2F)cc1
inhibition (LS174T [1]): Active
inhibition (LS174T [2]): Active
inhibition (LS174T [3]): inactive
